# Screening results (PubChem)
# Sampled rows, rich in hits. Any-hit rate of the full collection: about 4.1%.
# KCNQ1 pot: potentiates or activates the human KCNQ1 potassium channel. P51787. CHO-K1 KCNQ1, thallium flux FluxOR fluorescence; active compounds read high. B-score at 10 µM. 0.35% of 310,000 active;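 active = fluorescence ratio B-score, a plate-corrected score, at least three library SD, with initial intensity B-score within 5 SD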
# Target sequence (P51787 whole entry, looked up): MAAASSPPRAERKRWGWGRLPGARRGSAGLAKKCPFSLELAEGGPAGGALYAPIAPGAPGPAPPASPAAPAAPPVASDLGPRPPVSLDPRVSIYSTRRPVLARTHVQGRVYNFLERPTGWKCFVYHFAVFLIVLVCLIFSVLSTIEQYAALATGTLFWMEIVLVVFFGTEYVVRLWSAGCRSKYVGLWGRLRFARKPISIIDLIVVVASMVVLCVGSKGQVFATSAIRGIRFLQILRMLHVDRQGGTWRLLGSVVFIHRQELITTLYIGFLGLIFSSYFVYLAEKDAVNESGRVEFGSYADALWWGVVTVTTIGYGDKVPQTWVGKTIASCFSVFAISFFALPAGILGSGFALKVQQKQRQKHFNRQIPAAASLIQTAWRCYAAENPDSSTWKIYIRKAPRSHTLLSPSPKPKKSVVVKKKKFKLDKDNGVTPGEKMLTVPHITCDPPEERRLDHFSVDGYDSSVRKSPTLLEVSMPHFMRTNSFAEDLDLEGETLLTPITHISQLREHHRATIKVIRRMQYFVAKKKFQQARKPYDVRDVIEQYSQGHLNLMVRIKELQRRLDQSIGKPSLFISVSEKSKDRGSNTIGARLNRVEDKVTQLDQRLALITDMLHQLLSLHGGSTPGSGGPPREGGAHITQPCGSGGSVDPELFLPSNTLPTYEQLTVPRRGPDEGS
#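 Assay system: stable KCNQ1 CHO-K1 line; medium: assay buffer, equal DMSO in all wells; timing: 90 min dye loading and 20 min compound exposure, both at room temperature; technique: kinetic FluxOR thallium fluorescence, 10-s 1-Hz baseline, 110-s post-stimulus read; read-out basis: B score of baseline-normalized fluorescence ratio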
# KCNK3 inh: human KCNK3 channel inhibition, primary screen. O14649. CHO-KCNK3 thallium flux, FluxOR fluorescence; active compounds read low. B-score at 10 µM. 0.84% of 340,000 active;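 active = B-score under library mean minus 4 SD, starting fluorescence ratio at most library mean plus 5 SD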;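 also: more negative B-score means stronger inhibition of thallium flux through KCNK3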
# Cl transport mod: modulators of human KCC2 chloride dependent transport. Q9H2X9. KCC2 cells, thallium flux FluoZin-2 fluorescence. B-score of Tl+ flux slope (higher = more flux/activation; lower = inhibition) at 10 µM. 2.2% of 190,000 active;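 active = thallium flux slope and its plate-corrected score both differing from the plate sample mean at a set confidence after two filtering rounds, in either direction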;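 also: slope of fluorescence scaled to starting intensity during 10 to 20 s after thallium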
# hERG protect: compounds protecting human hERG from proarrhythmic drug block; CHO-hERG, FluxOR thallium flux, dofetilide IC70 present; activation (rescue from dofetilide block), less the hit threshold, % at 10 µM; 0.51% of 310,000 active;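 active = activation above the mean of controls blocked by dofetilide plus 5 SD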;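 also: thallium influx through hERG after potassium depolarization seen as dye fluorescence rise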
# KCNK9 block: human KCNK9 channel inhibition | Q9NPC2 | HEK293 KCNK9, FluxOR thallium flux fluorescence; active compounds read low | B-score at 10 µM | 1.2% of 310,000 active | AID 488922;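 active = ratio B-score over 3 SD below the library mean, with starting fluorescence within 5 SD of its mean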;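 also: negative B-score means less thallium flux so channel inhibition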
# KCNQ1 block: human KCNQ1 channel inhibition. P51787. CHO-K1 KCNQ1, FluxOR thallium flux fluorescence; active compounds read high. B-score at 10 µM. 1.3% of 310,000 active;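 active = compounds whose thallium flux B-score, printed positive for inhibition, exceeds three library SD while starting fluorescence stays within three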;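 also: channel opened by potassium depolarization with thallium stimulus after 20 min compound exposure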
# KCNK9 inh conf: human KCNK9 inhibitor confirmation. HEK293 KCNK9 cells, FluxOR thallium flux fluorescence. 43% of 4,900 active. AID 492992. shares compounds with KCNK9 block. inhibition, % at 10 µM;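 active = thallium signal inhibited by more than 5 SD of the compound-free buffer control wells, on both duplicate plates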
# Kir2-1 spec: mouse Kir2.1 off-target activity of KCNK9 modulators | shares compounds with KCNK9 block | Kir2.1 cells, FluxOR thallium flux fluorescence | inhibition, % at 10 µM | 4% of 4,900 active | AID 492993;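 active = thallium signal drop more than 5 SD beyond the mean of the no-compound control wells, seen in both duplicate plates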;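 also: signal is fluorescence rise after thallium addition divided by baseline fluorescence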
# KCNK9 uninduced: non-induced cell nonspecific activity of KCNK9 modulators; inhibition, % at 10 µM; non-induced KCNK9-HEK293, FluxOR thallium flux; 40% of 4,900 active; AID 492997; shares compounds with KCNK9 block;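 active = thallium signal drop beyond 5 SD of the untreated control mean, on both duplicate plates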
# Numbers stand for hits; n = inactive; x = not tested or not shown.
SMILES,KCNQ1 pot,KCNK3 inh,Cl transport mod,hERG protect,KCNK9 block,KCNQ1 block,KCNK9 inh conf,Kir2-1 spec,KCNK9 uninduced
N/C(=N\OC(=O)c1ccccc1Br)c1ccc([N+](=O)[O-])cc1,n,n,x,n,n,n,x,x,x
Clc1ccc(C2[C@H]3CN(Cc4cccnc4)[C@H](c4ccccc4)C34CC2(c2ccccc2)C4)cn1 (some centres not stated),n,n,n,n,-9.78,n,29.5%,n,35.0%
COc1cccc(NC(=O)c2sc3nc(N4CCOCC4)c4c(c3c2N)CCCC4)c1,n,n,x,n,-11,n,n,n,n
O=C(O)c1ccccc1NS(=O)(=O)c1cccc(-n2sc3ccccc3c2=O)c1,13,n,x,n,n,n,n,n,n
CC1C/C(=C/c2ccccn2)C(=O)/C(=C/c2ccccn2)C1 (configuration not stated),n,n,n,n,n,n,x,x,x
CN(CC(=O)N(C)CC(=O)Nc1c(Cl)cccc1Cl)Cc1ccccc1F,x,n,x,x,x,x,x,x,x
COc1cc(OC)c(NC(=O)Cn2cccc2)cc1Cl,n,n,x,n,n,n,x,x,x
CN1C(=O)Cc2cc(S(=O)(=O)N3CCN(c4cccc(C(F)(F)F)c4)CC3)ccc21,n,n,x,n,n,n,x,x,x
CC(=O)N1c2ccc3ccccc3c2C(C)CC12CCCCC2 (configuration not stated),n,n,n,n,-12,n,68%,n,48%
CCOc1cc(CNc2ccc3c(c2)OCCO3)cc(Br)c1OCC,n,n,n,n,n,n,n,n,n
CC1CC(=O)C(C(C2=C(O)CC(C)CC2=O)c2ccccc2)=C(O)C1 (configuration not stated),x,n,x,x,x,x,x,x,x
COc1ccc(C(=O)NC(=S)Nc2ccc(CN3CCOCC3)cc2)cc1,n,n,n,n,n,n,x,x,x
COC(=O)c1cc(NC(=O)CN(c2cccc(OC)c2)S(=O)(=O)c2ccccc2)ccc1Cl,n,n,n,n,n,n,x,x,x
CCc1ccc(N=C2NC(=O)/C(=C/c3ccc(OCC(=O)O)c(OC)c3)S2)cc1,n,n,x,n,n,n,n,n,n
CCOC(=O)c1sc2ncn(CC(=O)Nc3cc(C)on3)c(=O)c2c1C,x,n,x,x,x,x,x,x,x
Cc1ccc(CSc2nc3ccsc3c(=O)n2Cc2ccccn2)cc1,n,n,n,n,-14,n,79.0%,n,44.0%
COc1ccc(N(Cc2cc3cccc(C)c3[nH]c2=O)S(=O)(=O)c2ccc(OC)cc2)cc1,n,n,x,n,n,n,x,x,x
Cc1cc(C)nc(NS(=O)(=O)c2ccc(NC(=O)c3snnc3C)cc2)n1,n,n,x,n,n,n,x,x,x
COC(=O)c1ccc(C(=O)OC)c(NC(=O)CN(C)Cc2ccccc2)c1,n,n,n,n,-11,n,71%,n,36%
CCOc1ccccc1NC(=O)C1C2CCC3C(CCC21)C3(Cl)Cl (configuration not stated),n,n,n,n,n,n,n,n,32%
COC(=O)CN(c1nc(C)cc(OC)n1)S(=O)(=O)c1ccccc1,n,n,n,n,n,n,x,x,x
O=CN1c2ccccc2CSc2ccccc21,n,n,x,n,n,n,x,x,x
CC[C@H](C)[C@H]1CNC(=O)C(=O)N1CC1CCN(CCCc2ccc(OC)c(OC)c2)CC1,x,n,x,x,x,x,x,x,x
O=C(OCC(=O)N1CCCCCC1)c1ccc(Cl)c(S(=O)(=O)N2CCCC2)c1,n,n,n,n,n,n,n,n,n
COc1ccc(CN(C)CC(=O)N(C)CC(=O)Nc2ccccc2Br)cc1F,x,n,x,x,x,x,x,x,x
SMILES,KCNQ1 pot,KCNK3 inh,Cl transport mod,hERG protect,KCNK9 block,KCNQ1 block,KCNK9 inh conf,Kir2-1 spec,KCNK9 uninduced
COCCC(=O)N1CCC(C(=O)Nc2ccc(Oc3ccccc3)nc2)CC1,n,n,x,n,n,n,x,x,x
Cc1cc(C)cc(NC(=S)N(Cc2ccc(Cl)cc2)Cc2ccc(C(=O)O)cc2)c1,n,n,n,n,n,n,x,x,x
CN(C(=O)c1ccc(NC(=O)Cc2cccc(NC(=O)C3CCN(C(=O)C4CC4)CC3)c2)cc1)C1CC1,x,n,x,x,x,x,x,x,x
CCC12C(=Nc3c(Cl)cccc31)C[C@@H]1CCN3C(=O)CCC[C@H]2[C@H]13 (some centres not stated),x,n,x,x,x,x,x,x,x
O=C1/C(=C\c2ccc(Br)o2)SC(=Nc2ccccc2)N1c1ccccc1,n,n,n,n,-8.35,n,n,n,37.0%
O=C(CSc1nc2c(cnn2-c2ccccc2)c(=O)[nH]1)N1N=C(c2cccs2)CC1c1ccc(F)cc1 (configuration not stated),n,n,n,n,-14,n,n,n,n
CC(C)Cn1cnc2c(c(-c3ccccc3)c(-c3ccccc3)n2Cc2ccco2)c1=N,n,n,x,n,-9.85,9,67.5%,56.5%,28.5%
COc1ccc(Cl)cc1NC(=O)C(C)N(C)Cc1cccc(Cl)c1Cl (configuration not stated),n,n,n,n,-13.3,n,75.5%,n,52.0%
O=c1cc(CSc2nc(NCc3ccc(Cl)cc3)c3ccccc3n2)nc2ccc(Cl)cn12,x,n,x,x,x,x,x,x,x
O=C(c1cc(-c2ccccc2)on1)N1CCN(c2ccccc2)CC1,n,n,x,n,n,n,x,x,x
CCN(CC)S(=O)(=O)c1cccc(-c2nnc(SCCCC(=O)c3ccccc3)o2)c1,n,n,x,n,n,n,n,n,n
O=S(=O)(c1ccc(Oc2ccc(Br)cc2)cc1)N1CCOCC1,n,n,n,n,n,n,n,n,n
O=c1c2cc(N3CCOCC3)ccc2[nH]c(=S)n1Cc1ccc(Cl)cc1,n,n,n,n,n,n,x,x,x
Cc1cccn2c(=O)c(/C=C(\C#N)C(=O)NCc3ccco3)c(N3CCCCCC3)nc12,n,n,n,n,n,n,n,n,n
O=C(NCCc1ccccc1)c1oc2ccccc2c1COc1ccccc1,n,n,n,n,n,6,n,n,n
CC(=O)Nc1cccc2ccc(O)cc12,x,n,x,x,x,x,x,x,x
Cc1nc(C)n(CC(C)C(=O)N2CCN(S(=O)(=O)c3ccc(Cl)cc3)CC2)n1 (configuration not stated),n,n,x,n,n,n,x,x,x
CC(C)(C)n1nnnc1C(c1ccc(C(F)(F)F)cc1)N(Cc1ccccc1)Cc1ccco1 (configuration not stated),n,n,n,n,-10.7,6,52.0%,n,33.0%
CCCc1nc(SCC(=O)N2c3ccccc3CC2C)c2c(C)c(C)sc2n1 (configuration not stated),n,n,x,n,n,n,n,n,n
COc1ccc(N2CCCn3c2nc2c3c(=O)n(Cc3ccc(C)cc3)c(=O)n2C)c(OC)c1,n,n,n,n,n,n,n,n,n
COc1ccc(-c2noc(C3CCCN(S(=O)(=O)c4cccc(Cl)c4C)C3)n2)cc1OC (configuration not stated),n,n,n,n,-12.1,n,33.5%,n,n
Cc1ccc(/C=N/N2CCN(C3c4ccccc4-c4ccccc43)CC2)s1,n,n,n,n,n,n,n,n,n
